Data set [1] concerns P388. The experiment in a line: Percent increase in life span of P388 leukemia cells (10e6) infected(ip) mice at dose of 400 (400) mg/kg, ip: day 1 only. The format is functional, Mus musculus.
The subject of data set [2] is HEp-2. The experiment in a line: Cytotoxicity against H.Ep cells. The class given is functional, cell-based. The conditions noted are these: Homo sapiens. An outline of the steps:
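H.Ep.-2 human cell culture cytotoxicity screen. Value is the drug concentration that inhibits cell growth to 50% of untreated controls.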

Data set [3] relates to HEp-2. The experiment in a line: Cytotoxicity against H.Ep cells in the presence of 0.1 ug/mL pentostatin. The format is functional, cell-based. The conditions noted are these: Homo sapiens. An outline of the steps:
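H.Ep.-2 cell culture cytotoxicity screen with pentostatin at 0.1 µg/mL in the medium. Value is the drug concentration that inhibits cell growth to 50% of controls.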

The species named for another data set is Bos taurus. The experiment in a line: Kinetic parameter in calf intestine adenosine deaminase. The format is ADME. Particulars: cattle, in vitro.
The test system of data set [4] is P388. Put plainly: Percent increase in life span of P388 leukemia cells (10e6) infected(ip) mice at dose of 50 (400) mg/kg, ip: qd 1-5 schedule. The class given is functional, Mus musculus.
The test system of data set [5] is P388. The experiment in a line: Percent increase in life span of P388 leukemia cells (10e6) infected(ip) mice at dose of 50 (200) mg/kg, ip: qd 1-5 schedule.
Data set [6] has as its system P388. The experiment in a line: Percent increase in life span of P388 leukemia cells (10e6) infected(ip) mice at dose of 6(50) mg/kg, ip: qd 1-9 schedule. The format is functional, Mus musculus.

From ChEMBL document CHEMBL1122375, “Synthesis and biological evaluation of 2-fluoro-8-azaadenosine and related compounds” (J Med Chem, 1983) come the findings set out here.

On to `Nc1nc(N)c2nn(C3O[C@H](CO)[C@@H](O)[C@H]3O)nc2n1` (some centres undefined), for which the ILS (commonly the gain in survival time of treated over control animals, in per cent) in the data set with P388 [1] is recorded as 0%. Further, in the data set with HEp-2 [2], the IC50 (as a rule, the point on the concentration scale where inhibition reaches its midpoint) is over 75 µM. Take `Nc1ncnc2c1nnn2[C@H]1C[C@H](O)[C@@H](CO)O1`: the IC50 in the data set on HEp-2 [3] is over 25 µM; in the data set with HEp-2 [2], 10 µM. For the same compound, the Vmax (usually the rate approached at saturating substrate) in the data set filed under Bos taurus was 2000 µM/min/mg. Regarding `COc1ncnc2c1nnn2[C@@H]1O[C@H](CO)[C@@H](O)[C@H]1O`, in the data set filed under Bos taurus, the Vmax is 27 µM/min/mg. The compound `Nc1nc(F)nc2c1nnn2[C@H]1C[C@H](O)[C@@H](CO)O1` came in with an IC50 in the data set on HEp-2 [2] of 70 µM. Still for that read-out and setting: the value for `CSc1nc(N)c2nn(C3O[C@H](CO)[C@@H](O)[C@H]3O)nc2n1` (some centres undefined) was 25 µM. In the data set on P388 [4], `CS(=O)(=O)c1nc(N)c2nnn(C3O[C@H](CO)[C@@H](O)[C@H]3O)c2n1` (some centres undefined) gave an increase in lifespan (ILS) of 38%. Moreover, the IC50 with HEp-2 [2] stood at 14 µM.

As for `Nc1nc(F)nc2c1ncn2[C@@H]1O[C@H](CO)[C@@H](O)[C@H]1O`, the Vmax in the data set listed under Bos taurus amounted to 0.78 µM/min/mg. `Nc1nc(O)nc2nn(C3O[C@H](CO)[C@@H](O)[C@H]3O)nc12` (some centres undefined): in the data set on HEp-2 [2], the IC50 was over 75 µM. Take `Nc1ncnc2c1ncn2[C@@H]1O[C@H](CO)[C@@H](O)[C@H]1O` [ADENOSINE]: the Vmax in the data set listed under Bos taurus was determined as 435 µM/min/mg. In the data set on HEp-2 [2], `Nc1nc(O)c2nnn(C3O[C@H](CO)[C@@H](O)[C@H]3O)c2n1` (some centres undefined) displayed an IC50 of 2 µM. Turning to `Nc1ncnc2c1nnn2[C@@H]1O[C@H](CO)[C@@H](O)[C@H]1O`, the values for the IC50 in the data set with HEp-2 [3] and with HEp-2 [2] were under 0.02 µM and 0.7 µM, respectively. Further, the Vmax in the data set listed under Bos taurus is 1500 µM/min/mg. Take `Nc1nc(F)nc2nn(C3O[C@H](CO)[C@@H](O)[C@H]3O)nc12` (some centres undefined): the IC50 in the data set with HEp-2 [2] is over 75 µM. Take `Nc1ncnc2c1nnn2[C@@H]1O[C@H](CO)[C@@H](O)[C@@H]1O`: in the data set filed under Bos taurus, the Vmax was 75 µM/min/mg.

Turning to `CS(=O)(=O)c1nc(N)c2nn(C3O[C@H](CO)[C@@H](O)[C@H]3O)nc2n1` (some centres undefined), half-maximal inhibition with HEp-2 [2] (IC50) required 22 µM. As for `Nc1ncnc2c1ncn2[C@@H]1O[C@H](CO)[C@@H](O)[C@@H]1O` [VIDARABINE], the Vmax in the data set filed under Bos taurus is 94 µM/min/mg. For `CCOc1nc(N)c2nnn(C3O[C@H](CO)[C@@H](O)[C@H]3O)c2n1` (some centres undefined), the IC50 in the data set on HEp-2 [2] was over 75 µM. `Nc1nc(F)nc2c1nnn2C1O[C@H](CO)[C@@H](O)[C@H]1O` (some centres undefined): the IC50 with HEp-2 [3] and in the data set on HEp-2 [2] was 2 µM each time. This compound also displayed an ILS in the data set on P388 [5] of 21%. In addition, the Vmax in the data set listed under Bos taurus was determined as 5 µM/min/mg. For the compound `CSc1nc(N)c2nnn(C3O[C@H](CO)[C@@H](O)[C@H]3O)c2n1` (some centres undefined), in the data set on HEp-2 [2], the IC50 was over 130 µM. `Nc1nc(N)c2ncn([C@@H]3O[C@H](CO)[C@@H](O)[C@H]3O)c2n1`: the Vmax in the data set filed under Bos taurus came out at 119 µM/min/mg. On the same count and under the same terms, the value for `COc1ncnc2c1ncn2[C@@H]1O[C@H](CO)[C@@H](O)[C@@H]1O` was 2 µM/min/mg. On to `Nc1nc(N)c2nnn([C@@H]3O[C@H](CO)[C@@H](O)[C@H]3O)c2n1`, for which the results for the IC50 in the data set with HEp-2 [3] and with HEp-2 [2] were over 20 µM and 0.7 µM, respectively. Further, in the data set filed under Bos taurus, the Vmax came out at 23 µM/min/mg. In the data set on P388 [6], this compound returned an ILS of 25%. `Nc1nc(O)c2[nH]nnc2n1` [8-AZAGUANINE]: the 50% inhibitory concentration (IC50) in the data set with HEp-2 [2] worked out at 2 µM.
